According to PubChem BioAssay:
Activity calls are given as the source filed them.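 How the source made its calls, unless noted: active means viability at or below 10% of carrier control in both of two separate runs; inconclusive means viability at or below 10% in only one of the two runs; inactive means the rest.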

What was measured:
[1] = reducers of endogenous Her2 protein level, primary screen, SKBR3 breast tumor cells, AlphaScreen, ATP viability (AID 461;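 active means Her2 level under about 52% in both replicate screens, with viability over 70% of control, limit read from the data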;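 on Her2 level: lower value means less Her2 protein in the cells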;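 on viability: percent of carrier control wells set as 100% viability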); settings: 18-24 h, measured here: SKBR3 viability, ATP luminescence, at 10 µM
[2] = biological target: Receptor tyrosine-protein kinase erbB-2 (Homo sapiens) (UniProt P04626); experiment: as above; settings: 18-24 h, at 10 µM, stronger effect = lower value
Receptor tyrosine-protein kinase erbB-2 (Homo sapiens), sequence (P04626 whole entry, looked up): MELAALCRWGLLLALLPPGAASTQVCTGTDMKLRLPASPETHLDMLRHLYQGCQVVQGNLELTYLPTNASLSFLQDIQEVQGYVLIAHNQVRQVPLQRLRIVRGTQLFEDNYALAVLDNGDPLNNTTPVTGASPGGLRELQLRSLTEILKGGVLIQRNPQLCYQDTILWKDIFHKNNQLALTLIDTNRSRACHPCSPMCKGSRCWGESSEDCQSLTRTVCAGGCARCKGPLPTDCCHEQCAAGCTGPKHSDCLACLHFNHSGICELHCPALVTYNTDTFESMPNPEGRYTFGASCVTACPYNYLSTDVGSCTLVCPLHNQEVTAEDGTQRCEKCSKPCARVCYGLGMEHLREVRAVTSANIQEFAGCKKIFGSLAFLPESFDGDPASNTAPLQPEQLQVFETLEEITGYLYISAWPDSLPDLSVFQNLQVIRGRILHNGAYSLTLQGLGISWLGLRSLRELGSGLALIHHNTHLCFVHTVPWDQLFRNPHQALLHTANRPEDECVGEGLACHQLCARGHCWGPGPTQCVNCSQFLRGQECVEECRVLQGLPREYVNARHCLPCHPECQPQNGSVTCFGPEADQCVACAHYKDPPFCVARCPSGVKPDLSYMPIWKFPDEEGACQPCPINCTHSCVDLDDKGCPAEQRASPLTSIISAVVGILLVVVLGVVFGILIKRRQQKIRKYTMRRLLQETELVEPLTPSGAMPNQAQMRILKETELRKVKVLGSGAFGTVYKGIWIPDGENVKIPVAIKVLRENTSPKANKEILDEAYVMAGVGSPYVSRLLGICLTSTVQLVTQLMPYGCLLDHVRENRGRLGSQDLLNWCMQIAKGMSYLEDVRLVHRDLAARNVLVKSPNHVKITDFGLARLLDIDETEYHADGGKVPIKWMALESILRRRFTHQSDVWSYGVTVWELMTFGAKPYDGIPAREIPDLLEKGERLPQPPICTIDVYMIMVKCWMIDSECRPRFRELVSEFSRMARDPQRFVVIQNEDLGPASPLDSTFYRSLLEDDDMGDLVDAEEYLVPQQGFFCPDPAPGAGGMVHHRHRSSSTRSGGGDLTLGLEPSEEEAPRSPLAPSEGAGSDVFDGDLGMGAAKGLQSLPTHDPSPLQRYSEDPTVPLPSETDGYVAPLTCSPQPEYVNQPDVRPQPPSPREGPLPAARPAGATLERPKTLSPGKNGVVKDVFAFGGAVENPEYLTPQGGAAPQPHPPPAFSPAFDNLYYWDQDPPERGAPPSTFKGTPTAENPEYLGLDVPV

[3] = SK-BR-3 cell growth inhibitors, pilot screen, 24 h, human (AID 572); settings: SK-BR-3 viability, CellTiter-Glo luminescence, at 10 µM, stronger effect = lower value;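 further: compound exposure lasted between 18 and 24 h rather than exactly 24 h; 100% = carrier-treated control wells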
[4] = HUVEC growth inhibition – cell-based, human, primary screen (AID 575;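 active means viability at or below 30% in both replicate assays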;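 further: 100% = median of untreated cell wells with 0.1% DMSO on each plate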); settings: HUVEC proliferation, CellTiter-Glo luminescence, 72 h; at 10 µM; stronger effect = lower value
In short: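 System – primary HUVEC, no more than 12 passages · Medium – Low-serum (2% FBS) EBM, supplemented · Times – 72 h exposure, 37 °C, 5% CO2, 30 min RT equilibration · Measured by – luminescent ATP assay · Read-out – % viability relative to median vehicle-well signal on each plate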

[5] = growth inhibitors of H69AR lung tumor, primary screen, human, duplicate replicates (AID 580;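 active means viability at or under a set limit in both replicates, limit being median viability minus 3 SD, cut at about 48% in these data, passing the limit was not always enough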;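 further: 100% = mean luminescence of untreated wells and 0% = no signal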); settings: H69AR lung tumor cells viability, ATP luminescence, 72 h; at 10 µM; stronger effect = lower value
[6] = reversal of MRP1-mediated doxorubicin resistance, pilot screen, H69AR cells, doxorubicin co-treatment (AID 601;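 active means viability loss from added drug above about 55%, and viability with drug at most 40%, in both replicates, limit read from the data, passing the limit was not always enough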); settings: CellTiter-Glo, 72 h, at 10 µM; for differential viability (reversal): stronger effect = higher value
[7] = 384-well plate pilot, post-Golgi transport modulator project, inhibition of yeast transport mutant growth (AID 636; in the data active means inhibition above about 31%); settings: absorbance 615 nm, about 18 h, stronger effect = higher value
[8] = growth suppression of yeast trafficking mutant, preliminary HTS, modulators of trafficking downstream of Golgi apparatus project, 1536-format plate, OD 615 nm (AID 637; in the data active means inhibition above about 30%); settings: yeast transport mutant growth, absorbance 615 nm, 18 h; stronger effect = higher value
[9] = H69AR cells + 2 uM doxorubicin, measured here: viability with 2 uM doxorubicin, stronger effect = lower value
[10] = H69AR cells, compound alone cytotoxicity

Row | SMILES | viability [1] | Her2 level [2] | viability [3] | viability [4] | viability [5] | differential viability (reversal) ([6]; H69AR cells + 2 uM doxorubicin) | viability [6, 9] | viability [6, 10] | inhibition [7] | inhibition [8]
1 | CCOC(=O)C(C)On1c(SC(C)C(=O)OCC)nc2ccccc2c1=O (stereo not given) | 131% | 102% (inactive) | 131% (inactive) | 93.4% (inactive) | 82.1% (inactive) | -19.7% (inactive) | 102% | 82.1% | -3.68% (inactive) | -6.61% (inactive)
2 | Cc1cc(-c2ccccc2)c(C#N)c(N)n1 | 114% | 91% (inactive) | 114% (inactive) | 81.9% (inactive) | 99.3% (inactive) | 6.5% (inactive) | 92.8% | 99.3% | -2.3% (inactive) | -0.98% (inactive)
3 | CCOC(=O)N1CCC(O)(c2cc(C)c(C)cc2C)CC1 | 102% | 95.5% (inactive) | 102% (inactive) | 109% (inactive) | 99.4% (inactive) | 9.24% (inactive) | 90.2% | 99.4% | -4.19% (inactive) | -5% (inactive)
4 | O=C(OCn1nnc2ccccc2c1=O)C1CCN(S(=O)(=O)c2cccs2)CC1 | 97% | 133% (inactive) | 97% (inactive) | 97.7% (inactive) | 105% (inactive) | 1.22% (inactive) | 104% | 105% | 1.54% (inactive) | -4.67% (inactive)
5 | COc1cccc(N2CCN(Cc3nc(N)nc(Nc4ccccc4OC)n3)CC2)c1 | 124% | 92% (inactive) | 124% (inactive) | 107% (inactive) | 77.4% (inactive) | -7.01% (inactive) | 84.4% | 77.4% | -3.95% (inactive) | 1.13% (inactive)
6 | COC(=O)C1=C(C)Nc2nnnn2C1c1cccs1 (stereo not given) | 95.5% | 101% (inactive) | 95.5% (inactive) | 104% (inactive) | 96.9% (inactive) | 3.09% (inactive) | 93.8% | 96.9% | 2.84% (inactive) | 5.71% (inactive)
7 | O=C(OCC(=O)N1CCCCCC1)c1cccs1 | 99% | 95.5% (inactive) | 99% (inactive) | 103% (inactive) | 106% (inactive) | 9.71% (inactive) | 96.7% | 106% | -0.67% (inactive) | 1.77% (inactive)
8 | C=CCNC(=O)c1cccc(Br)c1 | 92% | 94% (inactive) | 92% (inactive) | 89.4% (inactive) | 92% (inactive) | -9.44% (inactive) | 101% | 92% | 9.59% (inactive) | 5.08% (inactive)
9 | COc1ccc(-c2cc(C(F)(F)F)nc(SCCC(=O)N3CCOCC3)n2)cc1 | 116% | 90.5% (inactive) | 116% (inactive) | 94.1% (inactive) | 90% (inactive) | 3.6% (inactive) | 86.4% | 90% | -1.71% (inactive) | 2.46% (inactive)
10 | Cc1nc(CNS(=O)(=O)c2cc(C)c(C)cc2C)cs1 | 99% | 89% (inactive) | 99% (inactive) | 121% (inactive) | 94.3% (inactive) | 4.38% (inactive) | 89.9% | 94.3% | -7.57% (inactive) | 1.67% (inactive)
11 | O=C(COC(=O)C1CCN(S(=O)(=O)c2cccs2)CC1)c1cc2ccccc2o1 | 104% | 83% (inactive) | 104% (inactive) | 91.9% (inactive) | 96.2% (inactive) | 2.38% (inactive) | 93.8% | 96.2% | -2.19% (inactive) | -0.63% (inactive)
12 | O=C(C1CC1)N(Cc1ccco1)c1nc(-c2ccccc2)cs1 | 96.5% | 108% (inactive) | 96.5% (inactive) | 81.4% (inactive) | 86.4% (inactive) | 1.75% (inactive) | 84.7% | 86.4% | -5.6% (inactive) | -8.36% (inactive)
13 | COc1ccc(-c2cc3nc(C)c(CCC(=O)NCc4ccco4)c(C)n3n2)c(OC)c1 | 103% | 91% (inactive) | 103% (inactive) | 92.1% (inactive) | 85.8% (inactive) | -2.58% (inactive) | 88.4% | 85.8% | 0.53% (inactive) | 6.91% (inactive)
14 | COC(=O)C(NC(C)=O)(Nc1ccccn1)C(F)(F)F (stereo not given) | 98% | 78% (inactive) | 98% (inactive) | 105% (inactive) | 89% (inactive) | -5.41% (inactive) | 94.4% | 89% | -1.97% (inactive) | -7.64% (inactive)
15 | CCCn1nc(NS(=O)(=O)c2ccccc2)c2cc3ccccc3nc21 | 91.5% | 94.5% (inactive) | 91.5% (inactive) | 76.5% (inactive) | 120% (inactive) | 25% (inactive) | 94.9% | 120% | -1.84% (inactive) | 5.45% (inactive)
16 | COC(=O)c1c(N)n(-c2cc(OC)cc(OC)c2)c2nc3ccccc3nc12 | 85.5% | 93% (inactive) | 85.5% (inactive) | 61.7% (inactive) | 101% (inactive) | 10.6% (inactive) | 90.5% | 101% | -6.35% (inactive) | 3.83% (inactive)

Row | SMILES | viability [1] | Her2 level [2] | viability [3] | viability [4] | viability [5] | differential viability (reversal) ([6]; H69AR cells + 2 uM doxorubicin) | viability [6, 9] | viability [6, 10] | inhibition [7] | inhibition [8]
17 | CC(=O)c1cccc(N(CC(=O)N2CCCC2)S(C)(=O)=O)c1 | 91.5% | 93% (inactive) | 91.5% (inactive) | 99.3% (inactive) | 99.7% (inactive) | 5.66% (inactive) | 94.1% | 99.7% | -6.67% (inactive) | 0.48% (inactive)
18 | O=C1c2ccccc2CN1CCNS(=O)(=O)c1ccc(Cl)cc1 | 104% | 92.5% (inactive) | 104% (inactive) | 98% (inactive) | 88% (inactive) | 3.27% (inactive) | 84.8% | 88% | -7.87% (inactive) | -0.63% (inactive)
19 | COc1ccc(S(=O)(=O)N2CCN(CC(=O)Nc3ccc(F)c(F)c3)CC2)cc1 | 88.5% | 86% (inactive) | 88.5% (inactive) | 75.6% (inactive) | 91.1% (inactive) | -2.83% (inactive) | 93.9% | 91.1% | -1.73% (inactive) | -1.94% (inactive)
20 | COc1ccc(CC(NC(C)=O)C(=O)NC2CCN(C(=O)Nc3ccc(C#N)cc3)CC2)cc1OC (stereo not given) | 93% | 91.5% (inactive) | 93% (inactive) | 117% (inactive) | 94.2% (inactive) | -3.13% (inactive) | 97.3% | 94.2% | -4.13% (inactive) | 2.79% (inactive)
21 | C=CCN1C(=O)C2(c3ccccc31)C1CCCC=C1C(C#N)=C(N)C2(C#N)C#N (stereo not given) | 81% | 82% (inactive) | 81% (inactive) | 62.7% (inactive) | 76.4% (inactive) | -13.9% (inactive) | 90.3% | 76.4% | 2.53% (inactive) | 26.8% (inactive)
22 | COc1ccc(C(=O)Cn2c(N3CCCCC3)nc3c2c(=O)n(C)c(=O)n3C)cc1OC | 94% | 98.5% (inactive) | 94% (inactive) | 83.9% (inactive) | 92.7% (inactive) | -6.42% (inactive) | 99.1% | 92.7% | 1.18% (inactive) | -1.48% (inactive)
23 | Cc1cc2ncc(C(=O)Nc3ccccc3)c(C)n2n1 | 94% | 94% (inactive) | 94% (inactive) | 124% (inactive) | 99.5% (inactive) | 12.7% (inactive) | 86.8% | 99.5% | -4.34% (inactive) | -0.48% (inactive)
24 | CC(C)CCNC(=O)NC(=O)CN1C(=O)NC2(CCCCC2)C1=O | 90% | 120% (inactive) | 90% (inactive) | 104% (inactive) | 96.9% (inactive) | -4.12% (inactive) | 101% | 96.9% | 1.32% (inactive) | 10.9% (inactive)
25 | O=C(Nc1ccc2snnc2c1)N1CCSCC1 | 108% | 104% (inactive) | 108% (inactive) | 103% (inactive) | 98.9% (inactive) | 2.63% (inactive) | 96.2% | 98.9% | 0.77% (inactive) | -0.5% (inactive)
26 | CCOC(=O)c1ccc(CC2S/C(=C(\C#N)C(C)=O)NC2=O)cc1 (stereo not given) | 91.5% | 89.5% (inactive) | 91.5% (inactive) | 95.7% (inactive) | 89.6% (inactive) | -4.15% (inactive) | 93.7% | 89.6% | -6.53% (inactive) | 1.94% (inactive)
27 | O=C(CCN1C(=O)c2ccccc2C1=O)OCN1C(=O)c2ccccc2C1=O | 95% | 108% (inactive) | 95% (inactive) | 97.7% (inactive) | 91.8% (inactive) | -10.6% (inactive) | 102% | 91.8% | 6.8% (inactive) | -3.17% (inactive)
28 | O=C1CCCc2c1cc(C(=O)NCc1ccco1)c(=O)n2-c1ccc(Cl)cc1 | 88% | 110% (inactive) | 88% (inactive) | 80.8% (inactive) | 93.5% (inactive) | 13% (inactive) | 80.5% | 93.5% | -4.8% (inactive) | -3.39% (inactive)
29 | CCOc1ccccc1-n1c(SCC(=O)NCc2ccco2)nnc1-c1ccncc1 | 87% | 90% (inactive) | 87% (inactive) | 90.4% (inactive) | 75.6% (inactive) | 39.9% (inactive) | 35.7% | 75.6% | -7.47% (inactive) | -0.48% (inactive)
30 | Cc1nnc(SCc2ccccc2)n1N | 104% | 98% (inactive) | 104% (inactive) | 103% (inactive) | 99.6% (inactive) | 0.72% (inactive) | 98.9% | 99.6% | -0.67% (inactive) | -5.32% (inactive)
31 | COC(=O)c1ccccc1NC(=O)CSc1nnc(-c2ccncc2)o1 | 98% | 81.5% (inactive) | 98% (inactive) | 103% (inactive) | 101% (inactive) | 8.3% (inactive) | 92.4% | 101% | -4.67% (inactive) | 0.95% (inactive)
